Assay results as given in paper PMC6686180 (Biochemistry, 2018).
Read-outs that look alike come from different tables or passages of the source. Each block holds one molecule with its values, some of them ahead of it. Ends that are not written are not given here. * marks the point of attachment. 5FAM = O=C1OC2(c3ccc(O)cc3Oc3cc(O)ccc32)c2ccc(C(=O)*)cc21

Experiments:
GGTase-I [1] = biological target: T1, GGTase-I (Rattus norvegicus, UniProt P53610+Q04631); assay: Radiolabel prenylation assay: GGTase-I-catalyzed geranylgeranylation of RhoA; assay type: biochemical; details: for effect of nucleotide on initial rate of RhoA geranylgeranylation / effect of nucleotide on endpoint level of incorporated isoprenoid: 25 μM GTP or GDP, RhoA 1.3 μM, GGTase-I 5 nM, without SmgGDS; for effect of nucleotide on initial rate of RhoA geranylgeranylation: 3H-GGPP 9 μM; for effect of nucleotide on endpoint level of incorporated isoprenoid: incubation 2 hr
T1 sequence (P53610 whole entry, one chain of several): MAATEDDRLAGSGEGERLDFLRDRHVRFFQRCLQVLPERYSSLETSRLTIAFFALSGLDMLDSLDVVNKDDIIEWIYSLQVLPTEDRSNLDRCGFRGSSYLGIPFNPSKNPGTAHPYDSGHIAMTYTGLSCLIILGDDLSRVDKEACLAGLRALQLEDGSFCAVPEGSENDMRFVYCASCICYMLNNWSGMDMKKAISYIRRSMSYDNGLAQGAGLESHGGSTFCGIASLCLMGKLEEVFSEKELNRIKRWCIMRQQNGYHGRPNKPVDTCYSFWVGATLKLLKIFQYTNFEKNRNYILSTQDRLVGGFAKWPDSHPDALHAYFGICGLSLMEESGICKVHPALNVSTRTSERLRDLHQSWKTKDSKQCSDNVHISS

FTase [2] = details: addition of GDP or GTPγS; cited from earlier work
GGTase-I [3] = details: cited from earlier work
RhoA [4] = assay: Radiolabel prenylation assay of RhoA with SmgGDS-607; assay type: biochemical, human
RhoA [5] = details: read-out: Kd of RhoA for GTPγS; with Mg^2+; cited from earlier work
FTase [6] = details: FTase binding; cited from earlier work
[7] = biological target: biotinylated SmgGDS-607 (human) (UniProt P52306); assay: BLI
[8] = biological target: biotinylated SmgGDS-607 (human) (UniProt P52306); assay: BLI; remark: listed apart in the source
SmgGDS = details: cells, cited from earlier work
[9] = biological target: RhoA 13mer (5-fam-…) (human); assay: fluorescence polarisation
[10] = biological target: geranylgeranylated RhoA 13mer peptide (human); assay: fluorescence polarisation
GGTase-I [11] = biological target: T1, GGTase-I; assay: Peptide prenylation assay; assay type: biochemical; details: GGTase-I 10 nM; for effect on GGTase-I activity with peptide substrate: 5 μM SmgGDS, dansyl-GCLVL, saturating GGPP (10 μM)
How it was run: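 GGTase-I (10 nM) and 10 μM GGPP were incubated at 30°C with varied dansyl-GCLVL (RhoA CaaX peptide), with or without SmgGDS (5 μM final) or GDP/GTP (30 μM final). Prenylation-dependent fluorescence (ex 340/em 520 nm) was read every 40 s for 2 h. Initial slopes were converted to velocity, and kcat and KM came from Michaelis-Menten fits of V/E.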

SmgGDS-607 = details: non-farnesylated versus farnesylated RhoA; cited from earlier work
[12] = biological target: RhoA CaaX only peptide (5fam-GCLVL) (human); assay: fluorescence polarisation
RhoA (human) = assay: inhibition of radiolabel prenylation
SmgGDS-558 = biological target: T2, SmgGDS-558 (human, UniProt P52306-2 1-558); assay: fluorescence polarisation
T2 sequence (looked up): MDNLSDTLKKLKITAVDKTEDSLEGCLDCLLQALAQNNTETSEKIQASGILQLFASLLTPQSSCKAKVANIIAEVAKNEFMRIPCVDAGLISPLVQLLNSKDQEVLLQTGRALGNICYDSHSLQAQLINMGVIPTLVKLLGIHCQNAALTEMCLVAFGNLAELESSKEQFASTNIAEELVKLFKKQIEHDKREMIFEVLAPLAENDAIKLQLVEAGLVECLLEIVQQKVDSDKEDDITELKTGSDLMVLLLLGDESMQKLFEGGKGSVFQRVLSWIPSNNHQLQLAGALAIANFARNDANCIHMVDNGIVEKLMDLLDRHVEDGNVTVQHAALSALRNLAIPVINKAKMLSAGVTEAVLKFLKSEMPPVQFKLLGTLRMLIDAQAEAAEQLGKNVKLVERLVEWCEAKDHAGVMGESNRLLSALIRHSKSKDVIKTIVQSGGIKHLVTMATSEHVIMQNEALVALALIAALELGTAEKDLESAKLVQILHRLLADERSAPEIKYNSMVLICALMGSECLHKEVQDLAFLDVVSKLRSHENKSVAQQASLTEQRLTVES

[13] = Buffer (no additive), GGPP 10 μM, 30°C, fluorescence

Molecule: Nc1nc2c(ncn2[C@@H]2O[C@H](COP(=O)(O)OP(=O)(O)O)[C@@H](O)[C@H]2O)c(=O)[nH]1 [GDP]
effect of GDP on GGTase-I activity for RhoA (GGTase-I [1]; 20 μM GDP without SmgGDS-607, RhoA 3 μM, GGTase-I 10 nM, 3H-GGPP 1.8 μM, 4 min): does not affect GGTase-I activity for RhoA
effect of nucleotide on initial rate of RhoA geranylgeranylation (GGTase-I [1]): No difference was observed
effect of nucleotide on endpoint level of incorporated isoprenoid (GGTase-I [1]): no significant difference
FTase activity for farnesylation of H-Ras (FTase [2]): unaffected

Molecule: CC(C)=CCC/C(C)=C/CC/C(C)=C/CC/C(C)=C/COP(=O)(O)OP(=O)(O)O [GGPP, geranylgeranyl pyrophosphate]
Km (GGTase-I [3]; GGTase-I KM for GGPP): 0.003 µM

Molecule: Nc1nc2c(ncn2[C@@H]2O[C@H](COP(=O)(O)OP(=O)(O)OP(=O)(O)O)[C@@H](O)[C@H]2O)c(=O)[nH]1 [GTP]
effect of nucleotide on initial rate of RhoA geranylgeranylation (GGTase-I [1]): No difference was observed
effect of nucleotide on endpoint level of incorporated isoprenoid (GGTase-I [1]): no significant difference
restoration of RhoA geranylgeranylation at saturating GTP (RhoA [4]; 5 μM SmgGDS-607, versus level in absence of SmgGDS-607, RhoA 3 μM): do not restore RhoA geranylgeranylation to the level observed in the absence of SmgGDS-607
concentration of GTP required to reach saturating RhoA geranylgeranylation (RhoA [4]; in the presence of 5 μM SmgGDS-607, RhoA 3 μM, GGTase-I 10 nM, 3H-GGPP 1.8 μM, 4 min): ~ 3 μM

Molecule: Nc1nc2c(ncn2[C@@H]2O[C@H](COP(=O)(O)OP(=O)(O)OP(O)(O)=S)[C@@H](O)[C@H]2O)c(=O)[nH]1 [GTPγS]
Kd (RhoA [5]): 160 nM

Molecule: GCVLS
Kd (FTase [6]): 58 nM

Molecule: RhoA (natural protein)
Kd [7]: 77 nM
Kd [8]: 249 nM

Molecule: RhoA G14V: constitutively active mutant, predominantly bound to GTP
co-immunoprecipitation of SmgGDS (SmgGDS): did not co-immunoprecipitate detectable amounts of SmgGDS

Molecule: RhoA T19N: dominant negative mutant of RhoA, predominantly nucleotide-free in cells
co-immunoprecipitation of SmgGDS-607 (SmgGDS; versus wildtype RhoA): co-immunoprecipitates greater amounts of SmgGDS-607 than wildtype RhoA

Molecule: dansyl-GCVLL
kcat (GGTase-I [3]; peptide substrate dansyl-GCVLL): 0.051 s⁻¹

Molecule: non-farnesylated RhoA: non-farnesylated RhoA of the recent structural study
affinity for SmgGDS-607 (SmgGDS-607): had higher affinity for SmgGDS-607 than farnesylated RhoA

B1: SmgGDS-558: human SmgGDS 558-amino acid splice variant with 12 armadillo repeats (UniProt P52306–2) (protein)
chain: MDNLSDTLKKLKITAVDKTEDSLEGCLDCLLQALAQNNTETSEKIQASGILQLFASLLTPQSSCKAKVANIIAEVAKNEFMRIPCVDAGLISPLVQLLNSKDQEVLLQTGRALGNICYDSHSLQAQLINMGVIPTLVKLLGIHCQNAALTEMCLVAFGNLAELESSKEQFASTNIAEELVKLFKKQIEHDKREMIFEVLAPLAENDAIKLQLVEAGLVECLLEIVQQKVDSDKEDDITELKTGSDLMVLLLLGDESMQKLFEGGKGSVFQRVLSWIPSNNHQLQLAGALAIANFARNDANCIHMVDNGIVEKLMDLLDRHVEDGNVTVQHAALSALRNLAIPVINKAKMLSAGVTEAVLKFLKSEMPPVQFKLLGTLRMLIDAQAEAAEQLGKNVKLVERLVEWCEAKDHAGVMGESNRLLSALIRHSKSKDVIKTIVQSGGIKHLVTMATSEHVIMQNEALVALALIAALELGTAEKDLESAKLVQILHRLLADERSAPEIKYNSMVLICALMGSECLHKEVQDLAFLDVVSKLRSHENKSVAQQASLTEQRLTVES
modifications: left off: His6-tev, end not stated, state not stated
effect on GGTase-I activity with peptide substrate (GGTase-I [11]): not significantly altered

B4: RhoA CaaX only peptide (5fam-GCLVL) (peptide)
peptide: 5FAM-GCLVL
Kd (SmgGDS-558): > 40000 nM

More lines, now with the values ahead:

Kd [9]: 1900 nM
Kd [10]: > 16000 nM
Molecule: SmgGDS-607 (from UniProt P52306-1 1-607) (natural protein)

Km (GGTase-I [11]; [13]): 1.9 ± 0.8 µM
kcat (GGTase-I [11]; [13]): 0.046 ± 0.009 s⁻¹
Molecule: dansyl-GCLVL [dansyl GCLVL]

Kd [9]: 56 nM
Kd [12]: 2200 nM
Molecule: protein geranylgeranyltransferase I (from UniProt Q04631 1-377) (complex)

Ki (RhoA (human)): 85 nM
B2: SmgGDS-607 (natural protein)
chain: MDNLSDTLKKLKITAVDKTEDSLEGCLDCLLQALAQNNTETSEKIQASGILQLFASLLTPQSSCKAKVANIIAEVAKNEFMRIPCVDAGLISPLVQLLNSKDQEVLLQTGRALGNICYDSHEGRSAVDQAGGAQIVIDHLRSLCSITDPANEKLLTVFCGMLMNYSNENDSLQAQLINMGVIPTLVKLLGIHCQNAALTEMCLVAFGNLAELESSKEQFASTNIAEELVKLFKKQIEHDKREMIFEVLAPLAENDAIKLQLVEAGLVECLLEIVQQKVDSDKEDDITELKTGSDLMVLLLLGDESMQKLFEGGKGSVFQRVLSWIPSNNHQLQLAGALAIANFARNDANCIHMVDNGIVEKLMDLLDRHVEDGNVTVQHAALSALRNLAIPVINKAKMLSAGVTEAVLKFLKSEMPPVQFKLLGTLRMLIDAQAEAAEQLGKNVKLVERLVEWCEAKDHAGVMGESNRLLSALIRHSKSKDVIKTIVQSGGIKHLVTMATSEHVIMQNEALVALALIAALELGTAEKDLESAKLVQILHRLLADERSAPEIKYNSMVLICALMGSECLHKEVQDLAFLDVVSKLRSHENKSVAQQASLTEQRLTVES

inhibition of RhoA prenylation catalyzed by GGTase-I (overall statement) (RhoA [4]; in vitro radiolabel incorporation assay): completely inhibits RhoA prenylation
effect on GGTase-I activity with peptide substrate (GGTase-I [11]): not significantly altered
B3: SmgGDS-607: human SmgGDS 607-amino acid splice variant with one additional armadillo repeat (UniProt P52306–1) (protein)
chain: MDNLSDTLKKLKITAVDKTEDSLEGCLDCLLQALAQNNTETSEKIQASGILQLFASLLTPQSSCKAKVANIIAEVAKNEFMRIPCVDAGLISPLVQLLNSKDQEVLLQTGRALGNICYDSHEGRSAVDQAGGAQIVIDHLRSLCSITDPANEKLLTVFCGMLMNYSNENDSLQAQLINMGVIPTLVKLLGIHCQNAALTEMCLVAFGNLAELESSKEQFASTNIAEELVKLFKKQIEHDKREMIFEVLAPLAENDAIKLQLVEAGLVECLLEIVQQKVDSDKEDDITELKTGSDLMVLLLLGDESMQKLFEGGKGSVFQRVLSWIPSNNHQLQLAGALAIANFARNDANCIHMVDNGIVEKLMDLLDRHVEDGNVTVQHAALSALRNLAIPVINKAKMLSAGVTEAVLKFLKSEMPPVQFKLLGTLRMLIDAQAEAAEQLGKNVKLVERLVEWCEAKDHAGVMGESNRLLSALIRHSKSKDVIKTIVQSGGIKHLVTMATSEHVIMQNEALVALALIAALELGTAEKDLESAKLVQILHRLLADERSAPEIKYNSMVLICALMGSECLHKEVQDLAFLDVVSKLRSHENKSVAQQASLTEQRLTVES
modifications: left off: His6-tev, end not stated, state not stated
